ARFGAP1 inhibitor: inhibits rat ARF GTPase activating protein 1. Q62848. 360,000 compounds, 0.26% hits. inhibition, % at 16.5 µM. Arfgap1-stimulated ARF1 GTP hydrolysis, GDP FP detection. AID 651572;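 active = inhibition above a per-plate limit, mean inhibition of low control wells plus 3 SD, cut at about 25% in these data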
Target sequence (Q62848 1-136 limits assumed): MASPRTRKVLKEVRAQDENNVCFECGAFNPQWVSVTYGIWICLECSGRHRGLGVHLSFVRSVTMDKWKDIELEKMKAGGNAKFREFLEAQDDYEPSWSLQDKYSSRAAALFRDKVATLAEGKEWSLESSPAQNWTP
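Material: rat Arfgap1 GAP domain (His6, aa 1-136), purified enzyme. Also added: human ARF1(Δ1-17)-GTP substrate. Compound dosing: 16.5 µM single point, 1.26% DMSO. Timing: enzyme reaction 120 min at 25 °C after 20 min preincubation. Signal: GDP detection by fluorescence polarization. Read-out basis: percent inhibition of GAP-stimulated GDP formation, scaled between DMSO and no-Arfgap1 medians.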
Efflux pump mplx: blocks antifungal efflux pumps in multiplex yeast assay; AID 485275; S. cerevisiae Candida pump triplex, Nile Red efflux; 330,000 compounds, 0.44% hits; inhibition, % at 10 µM;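 active = plate passing quality check with inhibition over a set limit, or well fluorescence over plate mean plus 4 SD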;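 note: Nile Red retained in pooled yeast measured as flow cytometry median fluorescence; higher means more Nile Red kept so more efflux inhibition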
Rtt109 Vps75: C. albicans Rtt109 histone acetyltransferase inhibition; Q5AAJ8; purified Rtt109/Vps75, ThioGlo CoA-SH fluorescence, 4 h; inhibition, % at 34.9 µM; 330,000 compounds, 0.16% hits; AID 540336;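 active = inhibition of at least 50% in every replicate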
Target sequence (Q5AAJ8 whole entry, looked up): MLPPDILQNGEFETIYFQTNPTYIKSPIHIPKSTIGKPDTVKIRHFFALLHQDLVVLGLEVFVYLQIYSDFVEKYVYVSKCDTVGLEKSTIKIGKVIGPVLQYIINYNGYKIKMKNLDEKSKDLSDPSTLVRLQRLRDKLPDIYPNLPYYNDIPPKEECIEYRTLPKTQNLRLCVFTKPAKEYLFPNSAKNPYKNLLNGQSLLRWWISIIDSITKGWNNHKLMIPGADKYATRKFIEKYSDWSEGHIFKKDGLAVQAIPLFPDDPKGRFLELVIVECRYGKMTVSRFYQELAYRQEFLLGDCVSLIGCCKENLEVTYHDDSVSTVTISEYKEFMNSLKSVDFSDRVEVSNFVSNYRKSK
FGF22 binding: binders of recombinant human FGF22 by thermal shift; Q9HCT0; SYPRO orange fluorescence; percent of sucrose octasulfate shift, DMSO zero; activity (Tm shift, normalised), % at 9.99 µM; 340,000 compounds, 1.5% hits; AID 651658;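 active = mean Tm shift, scaled 0 neutral to 100 positive control, at about 1.3% or above, every replicate too, limit read from the data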
Target sequence (Q9HCT0 whole entry, looked up): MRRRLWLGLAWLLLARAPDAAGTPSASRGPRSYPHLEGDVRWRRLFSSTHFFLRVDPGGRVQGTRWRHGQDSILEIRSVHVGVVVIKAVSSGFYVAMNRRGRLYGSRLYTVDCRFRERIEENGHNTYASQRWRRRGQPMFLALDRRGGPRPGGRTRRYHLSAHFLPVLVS
ASAP1 GAP inh: inhibitors of human ASAP1 ArfGAP activity | Q9ULH1 | 360,000 compounds, 0.19% hits | ASAP1-stimulated ARF1 GTP hydrolysis, GDP FP detection | inhibition, % at 16.5 µM; in the data active = inhibition above about 25%
Cmpd fluor yeast: counter-screen for efflux pump inhibitors: compound fluorescence; shares compounds with Efflux pump mplx; S. cerevisiae AD/pABC3, flow cytometry; fluorescence ratio to DMSO, % at 10 µM; 1,700 compounds, 4% hits;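 active = fluorescence ratio to DMSO above its plate's cutoff, the plate mean ratio plus 5 SD, cut at about 210% in these data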;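 note: unstained yeast with no Nile Red so the signal is compound autofluorescence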
CaMdr1 efflux inh: inhibitors of Candida albicans Mdr1 efflux pump. inhibition, % at 10 µM. AID 588518. 1,700 compounds, 1% hits. shares compounds with Efflux pump mplx. S. cerevisiae AD/CaMDR1, Nile Red efflux, flow cytometry; in the data active = inhibition above about 26%;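 note: higher means more Nile Red retained so more efflux inhibition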
CaCdr2 efflux inh: blocks the Candida albicans Cdr2 efflux pump in yeast; shares compounds with Efflux pump mplx; S. cerevisiae AD/CaCDR2, Nile Red retention, flow cytometry; Nile Red retention ratio vs DMSO, % at 10 µM; 1,700 compounds, 4% hits; AID 588520; in the data active = Nile Red retention ratio vs DMSO above about 190%;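 note: higher ratio means more blocking of Cdr2 efflux of the dye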
Cdr1 pump inh: Candida Cdr1 efflux pump inhibition; 1,700 compounds, 1% hits; shares compounds with Efflux pump mplx; inhibition, % at 10 µM; S. cerevisiae AD/CaCDR1, Nile Red efflux, flow cytometry;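 active = inhibition above the screen-wide mean plus twice its standard deviation, cut at about 32% in these data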
Hits are given with their value; 0 = inactive; - = no result given; + = active, no number. This is a sample that favours compounds with a hit; in the whole collection about 1.9% have one here.

SMILES	ARFGAP1 inhibitor	Efflux pump mplx	Rtt109 Vps75	FGF22 binding	ASAP1 GAP inh	Cmpd fluor yeast	CaMdr1 efflux inh	CaCdr2 efflux inh	Cdr1 pump inh
O=C(C[n+]1cc(-c2ccc(Cl)c(Cl)c2)n2c1CCC2)OCc1ccccc1	0	6.4	0	0	0	0	0	0	0
O=C(CN1C(=O)CC(c2ccco2)Sc2ccccc21)NCc1ccc2c(c1)OCO2 (stereo unspecified)	-	9.8	0	0	-	0	0	0	0
COc1ccc(/C=N/N=C2/SCC(=O)N2Cc2ccccc2)cc1	0	0	-	0	0	-	-	-	-
CCOc1ccc(-c2cc(C(=O)N3CCN(C)CC3)c3ccccc3n2)cc1	0	0	0	-	0	0	0	0	0
Cc1ccc(CC2CC(=O)N(Cc3ccco3)C2=O)cc1 (stereo unspecified)	0	1.2	0	-	0	0	0	0	0
NS(=O)(=O)c1ccc(CCNC(=O)c2cc(-c3ccccc3)nc3ccccc23)cc1	0	21	0	-	0	0	0	0	0
CN1CCC(N(C)C(=O)Cc2ccccc2[N+](=O)[O-])CC1	0	0	0	0	0	-	-	-	-
COc1ccc(CCNC(=O)c2ccc(-c3ccc([N+](=O)[O-])cc3Cl)o2)cc1	0	6.7	0	0	0	0	0	0	0
Cc1nc(C)c(C(=O)C2=C(O)C(=O)N(CCN(C)C)C2c2ccccc2)s1 (stereo unspecified)	0	0	0	-	0	-	-	-	-
COc1cc(C(C)=O)ccc1OCC(=O)Nc1ccc(Cl)c(S(=O)(=O)N2CCOCC2)c1	0	1.0	0	0	0	0	0	0	0
COc1cccc(NC(=O)N(C)C[C@H]2Oc3cc(-c4ccccc4OC)ccc3S(=O)(=O)N([C@H](C)CO)C[C@H]2C)c1	-	-	-	0	-	-	-	-	-
COc1cc(C(=O)OC(C)C(=O)N2CCc3ccccc3C2)ccc1OCC(=O)N1CCOCC1 (stereo unspecified)	0	0	0	-	0	-	-	-	-
O=C1/C(=C/c2ccco2)Oc2c1ccc(O)c2CN1CCCCC1	0	3.1	0	-	0	0	0	0	0
COc1ccc(CN(C)C[C@@H]2Oc3ccc(NC(=O)Cc4ccccc4)cc3C(=O)N([C@@H](C)CO)C[C@@H]2C)cc1	-	-	-	0	-	-	-	-	-
Cc1cc(C(=O)COC(=O)c2ccc[nH]c2=O)c(C)n1-c1ccc(F)cc1	0	27.8	0	-	0	0	0	0	0
CCN1C(=O)[C@H]2[C@@H](c3ccc(C)cc3)N3C(=O)N(c4cccc(Br)c4)C(=O)[C@@]3(C)[C@H]2C1=O	0	-	0	0	0	-	-	-	-
COc1ccccc1CNS(=O)(=O)c1ccc2c(c1)CC(C)N2C(=O)C1CCC1 (stereo unspecified)	0	0	0	0	0	0	0	0	0
Cc1cc(=O)oc2cc(OC(C)C(=O)NCC3CCC(C(=O)O)CC3)ccc12 (stereo unspecified)	0	0	0	0	0	-	-	-	-
Cc1ccc(NC2=NC(c3ccc(O)cc3)n3c(nc(C)cc3=O)N2)cc1 (stereo unspecified)	0	0	0	-	0	-	-	-	-
CNC[C@@H]1OCCCC[C@@H](C)Oc2ccc(NC(=O)Nc3ccc(F)cc3)cc2C(=O)N([C@H](C)CO)C[C@@H]1C	-	-	-	0	-	-	-	-	-
CN(C)C(=S)SCC(=O)Nc1ccc(Cl)cc1Cl	0	15	0	1.4	0	0	0	0	0
CCn1c(C(=O)N2CCCC(C(=O)NCCc3ccc(C)cc3)C2)cc2sccc21 (stereo unspecified)	0	1.0	0	-	0	0	0	0	0
Cc1ccc(NC(=S)NC(=O)c2ccccc2)cc1NC(=S)NC(=O)c1ccccc1	0	0.7	0	0	0	0	0	0	0
O=C(Cc1ccccc1)NN1C(=O)/C(=C/c2ccc(C(=O)O)cc2)SC1=S	0	0	0	0	0	0	0	0	0
O=C(NC(=S)Nc1ccc2[nH]c(=O)[nH]c2c1)c1ccccc1F	0	0	0	0	0	0	0	0	0
SMILES	ARFGAP1 inhibitor	Efflux pump mplx	Rtt109 Vps75	FGF22 binding	ASAP1 GAP inh	Cmpd fluor yeast	CaMdr1 efflux inh	CaCdr2 efflux inh	Cdr1 pump inh
Cc1cc(C)nc(/N=C(\N)Nc2ccc3c(c2)OCCO3)n1	0	0	0	-	0	-	-	-	-
CCN(CC)CCNC(=O)c1cc2c(-c3cccc(OC)c3)nn(C)c2s1	0	0	0	0	0	-	-	-	-
CCOC(=O)c1nn(-c2ccc(OCC)cc2)c(C)c1C(C)=O	0	1.8	0	0	0	0	0	0	0
Cc1ccc(C(=O)Oc2cccc(NC(=O)c3cccs3)c2)cc1S(=O)(=O)N1CCOCC1	0	0	0	-	0	-	-	-	-
Cn1cccc1Cc1nnc(SCC(=O)Nc2ccccc2)n1-c1ccc(F)cc1	0	0	0	0	0	0	0	0	0
N#Cc1cc([N+](=O)[O-])ccc1NCCc1ccccn1	0	3.5	0	0	0	0	0	0	0
Cc1noc(C)c1COc1ccccc1C(=O)N1CCN(c2cccc(C(F)(F)F)c2)CC1	0	1.1	0	0	0	0	0	0	0
CS(=O)(=O)c1ccc(C(=O)Nc2nc(-c3ccco3)c(-c3ccco3)s2)cc1	0	-	0	0	0	-	-	-	-
COc1ccc(S(=O)(=O)N2CCOC2CNC(=O)C(=O)NCc2ccc(F)cc2)cc1OC (stereo unspecified)	0	0	0	0	0	0	0	0	0
CCOc1ccccc1/C=N/NC(=O)c1nnn(-c2nonc2N)c1CN1CCC(C)CC1	0	0.6	0	0	0	0	0	0	0
CCCCOc1ccc(C(=O)N/C(=C\c2ccc([N+](=O)[O-])cc2)C(=O)OCc2ccco2)cc1	0	0.4	0	-	0	0	0	0	0
CC(C)NC(=O)Nc1ccc2c(c1)C(=O)N([C@H](C)CO)C[C@H](C)[C@H](CN(C)Cc1ccccc1)OCCCC[C@@H](C)O2	-	-	-	0	-	-	-	-	-
O=C1/C(=C/c2ccc(O)c(O)c2)Oc2cc(O)ccc21	0	2.4	0	0	0	0	0	0	0
O=C(NC1CCCCCCC1)NC1CCCCC1	0	1.0	0	-	0	0	0	0	0
COc1cc(/C=C(\C#N)c2nc3ccccc3n2C)cc(OC)c1O	0	1.0	0	0	0	0	0	0	0
O=C(Oc1ccc2c(=O)c(Oc3ccc4ccccc4c3)coc2c1)c1cncc(Br)c1	0	1.2	0	-	0	0	0	0	0
CC(C(=O)N1CCc2ccccc21)N1CCN(c2cccc(C(F)(F)F)c2)CC1 (stereo unspecified)	0	0	0	0	0	-	-	-	-
CO[C@H](CN(C)Cc1cc(F)ccc1F)[C@@H](C)CN([C@H](C)CO)S(=O)(=O)c1ccc(F)cc1	-	-	-	0	-	-	-	-	-
O=C(COC(=O)CCN1C(=O)/C(=C\C=C\c2ccccc2)SC1=S)Nc1cc(F)ccc1F	0	0.8	0	0	0	0	0	0	0
CCOc1cc(/C=N/NC(=O)CSc2nnc(C)s2)ccc1OCc1ccccc1Cl	0	0	0	0	0	-	-	-	-
CO/N=C/C(C#N)c1ncc(C(F)(F)F)cc1Cl (stereo unspecified)	-	0	0	0	-	-	-	-	-

High-throughput results from PubChem.
